# Shown are actives, neighbours in structure and some others; about 1.7% of the full set was active somewhere.
# PfG6PD inh – PfG6PD (Plasmodium falciparum) enzyme inhibition | PfGluPho enzyme, NADPH resazurin-diaphorase fluorescence | inhibition, % at 20 µM | hit rate 0.78% among 350,000 | AID 504690;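 active means inhibition reaching at least a set limit at 20 µM in the primary screen, cut at about 59% in these data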;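 further: 0% = DMSO wells with substrate and 100% = DMSO wells lacking glucose-6-phosphate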
# CCR6 antag – blocks CCL20-driven beta-arrestin recruitment at human CCR6 | CHO-K1 CCR6 PathHunter beta-arrestin, luminescence, CCL20-stimulated | inhibition, % at 20 µM | hit rate 0.49% among 340,000 | AID 493098;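 active means compounds whose inhibition of the agonist-driven luminescence signal at 20 µM reaches about 50%, limit read from the data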;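 further: cells stimulated with CCL20 at 14 nM final; plate controls were DMSO with CCL20 for no effect and DMSO without agonist for full effect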
# Target sequence (P51684 whole entry, looked up): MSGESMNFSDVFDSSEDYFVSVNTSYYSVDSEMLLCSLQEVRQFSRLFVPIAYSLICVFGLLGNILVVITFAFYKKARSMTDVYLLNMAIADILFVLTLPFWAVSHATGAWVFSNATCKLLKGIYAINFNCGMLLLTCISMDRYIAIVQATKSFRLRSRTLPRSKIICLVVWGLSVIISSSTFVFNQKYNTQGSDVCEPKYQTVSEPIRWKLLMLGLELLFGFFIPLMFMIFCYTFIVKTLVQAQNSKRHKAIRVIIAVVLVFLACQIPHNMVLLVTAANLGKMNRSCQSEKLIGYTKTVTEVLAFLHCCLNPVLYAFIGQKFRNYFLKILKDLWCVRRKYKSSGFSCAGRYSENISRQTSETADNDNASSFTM
# Beta2AR agonist – agonists of human beta-2 adrenergic receptor inducing internalization. P07550. Am2.2-beta2AR cells, FAP receptor internalization, flow cytometry. response, % (concentration not given with the values). hit rate 0.43% among 340,000;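 active means response above a set limit, near 3 SD of response in nonfluorescent compounds, cut at about 42% in these data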
# APJ antagonist – APJ receptor antagonism | CHO-K1 APJ beta-arrestin complementation, luminescence | inhibition, % at 20 µM | hit rate 0.32% among 330,000 | AID 2521;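 active means inhibition above about 40% at 20 µM, limit read from the data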;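 further: cells challenged with 10 nM apelin-13 agonist together with compound; plate controls were apelin-13 plus DMSO wells for no effect and DMSO wells lacking apelin-13 for full effect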
# Target sequence (P35414 whole entry, looked up): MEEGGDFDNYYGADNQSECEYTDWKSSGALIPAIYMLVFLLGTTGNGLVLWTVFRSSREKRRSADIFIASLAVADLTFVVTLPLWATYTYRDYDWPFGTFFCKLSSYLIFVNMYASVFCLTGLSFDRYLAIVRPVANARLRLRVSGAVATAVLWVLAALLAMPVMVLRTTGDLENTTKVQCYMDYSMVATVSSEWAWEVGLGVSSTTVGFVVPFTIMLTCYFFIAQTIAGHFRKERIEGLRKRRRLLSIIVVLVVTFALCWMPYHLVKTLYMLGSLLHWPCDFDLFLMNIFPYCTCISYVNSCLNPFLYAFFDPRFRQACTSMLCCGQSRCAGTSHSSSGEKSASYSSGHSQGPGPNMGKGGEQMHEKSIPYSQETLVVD
# CXCR6 block – CXCR6 (human) receptor inhibition; O00574; CHO-K1 PathHunter CXCR6 beta-arrestin, luminescence; inhibition, % at 20 µM; hit rate 0.36% among 360,000; AID 602244; in the data active means inhibition above about 34%, passing the limit was not always enough;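 further: antagonist mode with CXCL16 agonist at 10 nM final; 0% = 10 nM CXCL16 with DMSO and 100% = unstimulated wells without agonist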
# APJ ag – activates the human apelin receptor APJ. P35414. CHO-K1 APJ PathHunter beta-arrestin, luminescence; 0% DMSO wells, 100% apelin. activation, % at 20 µM. hit rate 0.11% among 330,000. AID 2520;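 active means activation more than six SD over the plate average, tested at 20 µM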;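 further: 0% = DMSO alone and 100% = apelin-13 at 10 nM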
#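 Test system – PathHunter CHO-K1 APJ (AGTRL-1) beta-arrestin reporter cells · Input – 1000 cells/well · Compound – single test compound dose, 20 µM final, 1% DMSO · Times – compound stimulation 90 min at 25 °C, detection 60 min · Technique – beta-gal luminescence · Read-out basis – APJ–arrestin association signal · Control set – negative DMSO alone, positive Apelin-13 at 10 nM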
# PfG6PD confirm – PfG6PD inhibition, single-dose confirmed. hit rate 34% among 2,400. shares compounds with PfG6PD inh. inhibition, % at 20 µM. recombinant PfGluPho, NADPH-diaphorase-resazurin fluorescence;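 active means inhibition of at least 50% at 20 µM in any single replicate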;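 further: 0% = DMSO with substrate and 100% = DMSO lacking glucose-6-phosphate substrate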
# Diaphorase 10uM – diaphorase inhibition or oxidation at 10 uM NADPH | shares compounds with PfG6PD inh | diaphorase-coupled resazurin reduction, fluorescence, NADPH 10 uM | inhibition, % at 20 µM | hit rate 39% among 820 | AID 504862;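 active means average inhibition reaching 50% or more with the compound at 20 µM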;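 further: resorufin red fluorescence formed as diaphorase reduces resazurin using NADPH; 0% = DMSO with enzyme and 100% = DMSO without enzyme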
# Diaph ctr 30uM – inhibits diaphorase or oxidizes, flagging false PfG6PD hits; shares compounds with PfG6PD inh; Diaphorase/resazurin coupled assay, resorufin fluorescence, 30 uM NADPH; inhibition, % at 20 µM; hit rate 29% among 820; AID 504863;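 active means inhibition averaging 50% or more, tested at 20 µM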;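 further: 0% = DMSO with enzyme and 100% = DMSO wells lacking diaphorase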
# Starred values were filed as active, the others as inactive; · = no result shown; ! = not active in a repeat.
SMILES,PfG6PD inh,CCR6 antag,Beta2AR agonist,APJ antagonist,CXCR6 block,APJ ag,PfG6PD confirm,others
O=S(=O)(c1cccs1)N1CN(Cc2ccco2)c2nc3ccccc3nc21,92.7*,15.9,-2.9,-30.2,-6.1,-0.9,43.6,
COc1ccc(Cc2c(-c3cccc(Cl)c3)nc3c(C)cc(Br)cn23)c(C)c1,·,·,·,·,-2.4,·,·,
O=c1c2cc(C(F)(F)F)ccc2sn1-c1ccccc1,128.4*,·,·,·,-0.5,·,93.8*,Diaphorase 10uM=-2.7;Diaph ctr 30uM=4.5
Cc1ccc(OCC(COCc2ccccc2)NC(C)C)cc1 (stereo unspecified),1.9,15.3,9.0,13.1,-10.7,-3.0,·,
O=S(=O)(Nc1c(O)ccc2ccccc12)c1cccc2ccccc12,84.3*,-2.6,-17.1,-24.2,-12.9,4.3,44.3,
COc1ccc(NC(=O)C2C(=O)N(CCO)C3(C)CC2c2ccccc2O3)cc1 (stereo unspecified),69.2*,1.0,-0.2,8.1,-2.2,-4.2,18.0,
Cc1ccc(C(=O)OCC(=O)NCc2cccc(Cl)c2)cc1S(=O)(=O)N1CCCCC1,10.5,-0.9,-0.7,20.3,3.2,1.5,·,
O=C(CN(CC1CCCO1)C(=O)CNS(=O)(=O)c1ccccc1)NCCc1ccccc1 (stereo unspecified),-4.4,5.0,0.3,-12.2,5.7,-2.4,·,
COC(=O)c1ccc(NCc2c(O)ccc(O)c2Br)cc1Cl,103.8*,31.4,20.3,·,11.9,·,39.2,
CCC(=O)N1CCN(c2ccc(NC(=O)c3ccc([N+](=O)[O-])o3)cc2Cl)CC1,49.5,-7.3,23.7,·,-14.9,·,·,
CC(C)COP(=O)(c1ccc(N(C)C)cc1)C(O)c1ccc(N(C)C)cc1 (stereo unspecified),4.7,9.6,5.1,9.3,2.3,-4.1,·,
COc1cc(NCCCn2ccc(NC(=O)OCc3ccccc3)nc2=O)cc(OC)c1OC,79.8*,2.8,3.1,·,-12.9,·,74.1*,Diaphorase 10uM=-4.1;Diaph ctr 30uM=4.7
CC(=O)Oc1cc2c3c(c1)/C(=C1/SC(=S)NC1=O)C(=O)N3C(C)(C)C=C2C,79.8*,40.3,-1.3,13.4,23.4,-5.9,41.3,
CC1CCCCC1NC(=O)CCNS(=O)(=O)c1ccc(Cl)cc1 (stereo unspecified),2.9,5.1,-1.9,23.4,-1.4,-1.2,·,
COc1ccccc1C1NC(=O)c2ccccc2O1 (stereo unspecified),-1.1,-3.0,0.6,7.5,3.9,-3.6,·,
Cc1ccc(NNS(=O)(=O)c2ccc(C)cc2)cc1,98.9*,11.7,8.3,-12.3,2.3,7.9,54.3*,Diaphorase 10uM=30.1;Diaph ctr 30uM=-6.4
Cc1cc(C)c2sc(NC(=O)C3=COCCO3)nc2c1,75.5*,-5.7,-3.2,-9.5,6.6,-4.0,47.4*,Diaphorase 10uM=30.2;Diaph ctr 30uM=20.7
C=CCn1c2ccccc2c(=O)c2cc(C#CC3(O)CCCCC3)ccc21,104.1*,20.6,12.6,8.9,13.0,7.1,55.3*,Diaphorase 10uM=69.9*;Diaph ctr 30uM=53.5*
COC(=O)c1ccc2nc(-c3ccc(C)cc3)c(Cc3ccccc3OC)n2c1,·,·,·,·,-13.2,·,·,
c1ccc2c(c1)[nH]c1c(N3CCOCC3)ncnc12,11.2,6.9,-1.3,-13.1,2.3,-0.4,·,
Cc1ccccc1-c1nnc(SCC(=O)c2c(N)n(C3CC3)c(=O)[nH]c2=O)o1,10.7,4.7,-6.1,21.7,5.8,-3.8,·,
CCOC(=O)N1CCN(c2cc(NCCO)c([N+](=O)[O-])c3nonc23)CC1,15.2,5.7,7.8,8.2,-5.4,-0.9,·,
C[C@H]1CN([C@@H](C)CO)C(=O)CCCn2cc(nn2)CO[C@@H]1CN(C)S(=O)(=O)c1ccc(Oc2ccccc2)nc1,-0.1,·,·,·,-0.3,·,·,
CCSc1nnc(NC(=O)c2ccc3ccccc3n2)s1,71.4*,37.7,-2.1,31.0,22.6,-1.5,42.8,
CC[n+]1c(/C=C2\C=C(C)CC(C)(C)C2)sc2ccccc21,61.4*,10.3,-3.1,5.6,9.2,1.1,3.0,
SMILES,PfG6PD inh,CCR6 antag,Beta2AR agonist,APJ antagonist,CXCR6 block,APJ ag,PfG6PD confirm,others
Cc1ccc2nc(SC(C)C(=O)NC3CCCc4ccccc43)[nH]c2c1 (stereo unspecified),75.7*,11.6,-2.1,·,20.0,·,44.1,
CC(C)(C)c1ccc(NC(=O)COC(=O)c2ccc3ncsc3c2)cc1,-1.2,12.8,0.2,-12.8,-8.0,-1.9,·,
O=C(c1ccccc1)c1coc2c1C(=O)c1ccccc1C2=O,-8.7,4.4,-3.2,-36.3,-5.4,9.3,·,
Cc1ccc(CCNS(=O)(=O)c2ccc3c(c2)N(C)CCO3)cc1,18.7,-2.0,2.9,-2.1,-4.2,-2.4,·,
Oc1ccc2ccccc2c1C=NC12CN3CCN(CN(C3)C1)C2,74.8*,-3.5,7.3,-47.4,-7.1,5.7,40.8,
Cc1cc(C)n2nc(C(=O)Nc3cccc(S(=O)(=O)N4CCCC4)c3)nc2n1,-4.3,-0.1,-7.1,6.2,0.1,-1.2,·,
O=C(Nc1ccc(N2CCCCC2)c(Cl)c1)c1ccc(N2CCOCC2)c([N+](=O)[O-])c1,19.5,14.3,13.3,20.6,10.3,-5.2,·,
C=CCN(CC=C)C(=O)c1cccc(OC2CCN(CC(C)(C)C)CC2)c1,-5.2,1.5,-2.0,0.1,-4.7,-2.3,·,
Oc1c(CNc2ccccc2)cc(COCc2ccccc2)c2cccnc12,-24.4,5.9,4.3,7.6,12.7,-4.2,·,
COc1ccc(CCNC(=O)Nc2nc(C(N)C3CCCCC3)cs2)cc1OC (stereo unspecified),·,·,·,·,4.3,·,·,
COc1ccc2nc3cc(Cl)ccc3c(Nc3ccc(O)c(CN4CCN(C)CC4)c3)c2c1,108.7*,16.8,10.4,·,9.7,·,45.0*,Diaphorase 10uM=33.1;Diaph ctr 30uM=39.9
N#Cc1c(N)n(-c2ccccc2)c(=O)c2cc([N+](=O)[O-])ccc12,-2.0,-4.8,-5.1,11.6,5.3,-5.3,·,
CCOC(=O)c1sc2nc(-c3ccco3)c3c(c2c1N)CC(C)(C)OC3,64.5*,40.4,-9.3,15.3,10.8,-4.5,9.9,
Cc1ccc2cccc(S(=O)(=O)N3CCCc4ccccc43)c2n1,66.9*,17.7,-0.2,-2.2,-4.8,-5.6,32.6,
COC(=O)Cn1c(=O)c2c(nc3n2CCCN3CCc2ccccc2)n(C)c1=O,-27.6,17.0,3.9,10.0,1.7,-4.1,·,
Oc1ccc(Br)cc1CNc1cccc2cccnc12,72.0*,20.9,19.3,-44.7,10.6,7.7,14.9,
COc1ccc(N2C(=O)CC(N3CCN(S(=O)(=O)c4ccc(Cl)cc4)CC3)C2=O)cc1 (stereo unspecified),-63.0,7.7,-1.6,-14.0,3.4,0.6,·,
CC1CN(c2ccccc2)NC1=O (stereo unspecified),105.8*,17.1,3.3,-44.0,8.9,-2.7,107.0*,Diaphorase 10uM=13.1;Diaph ctr 30uM=15.1

# Screening data from PubChem.
